The data set can be described thus: Toxicity liver stage against HepG2, at 10uM. Format: cell-based. Set-up: test concentration 10 uM, cell line HepG2-A16-CD81EGFP. The following applies: human, HepG2-A16-CD81EGFP cells; read-out: INHIBITION
The method, boiled down:
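Uninfected HepG2-A16-CD81EGFP cells, 3 × 10^3 per well, 1536-well, plated on prespotted compound at 10 μM final, parasite-free screening media added to match infected plates; puromycin 10 μM positive, DMSO 0.5% negative; run in parallel with 48 h PbLuc assay at 37 °C, 5% CO2; viability by CellTiter-Glo luminescence, normalized to controls.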
`CN1CC[C@H](c2nnc(Cc3c[nH]c4ccccc34)o2)C1`: the cytotoxicity at 10 µM turned out to be 4.84%. Take `Cn1nc(-c2cccs2)cc1[C@H]1CN2CC[C@H]1C[C@@H]2CN`: the cytotoxicity at 10 µM was 5.88%. With `Cn1ccc2ccc(C(=O)N3CCN(C(=O)OC(C)(C)C)CC3)cc21`, the cytotoxicity at 10 µM is 18.1%. Next, `CCN1CCNC(=O)C12CCN(S(=O)(=O)c1ccc(OC)cc1)CC2`: 0.699%; `COCCN1CCC2(CCN(C(=O)c3ccc(F)cc3)CC2)C1=O`: 2.85%; `CS(=O)(=O)N1C[C@@H]2CCN(C(=O)c3ccco3)[C@@H]2C1`: 10%. Next, `COCc1cncc2c1CCN(Cc1cccnc1)C2`: 3.91%; `c1cc(C[C@H]2[C@H](N3CCOCC3)CCN2Cc2ccoc2)ccn1`: 10.2%; `CC(=O)N1CCOC2(CCCN(Cc3ccc(N(C)C)cc3)C2)C1` (centres undefined): 0.603%. Next, `O=C(c1ccoc1)N1CCc2c(COCc3ccncc3)cncc2C1`: 8.1%; `Cc1nc(NC2CCN(S(=O)(=O)c3ccccc3)CC2)[nH]c(=O)c1C`: -3.45%; `CCOc1cc([C@@H]2N[C@H](c3nccs3)Cc3ccsc32)ccc1OC`: 7.94%.

In the case of `COC(=O)c1cccc(C2CNCCN2C(C)=O)c1` (centres undefined), the cytotoxicity at 10 µM is 3.31%.

With `CS(=O)(=O)c1cc(Cl)cnc1C1CCN(C(=O)C2CCOCC2)CC1`, the cytotoxicity at 10 µM was determined as 4.07%. Next, `CN(C)c1ncc2c(O)nc(C3CCCNC3)cc2n1` (centres undefined): 8.62%; `CNc1nc(C2CCCN(C(=O)C3CCCCC3)C2)nc2c1CNCC2` (centres undefined): -1.85%; `Nc1nccnc1CC1CCCN(Cc2c[nH]c3ccccc23)C1` (centres undefined): 2.81%. Then `Cc1cc(CCC(=O)N2CCCC2)nc(C2CCCN2)n1` (centres undefined), with 5.91%.

For `CCc1cc(C(=O)N2CCCC(c3[nH]ncc3S(C)(=O)=O)C2)no1` (centres undefined), the cytotoxicity at 10 µM is -0.335%. As to `CCc1nccn1-c1cccc(C2CCCN(C3CCCCC3)C2)n1` (centres undefined), the cytotoxicity at 10 µM was -5.08%.

Turning to `Cc1c[nH]nc1C1CCCCN1C(=O)CC1(O)CCCCC1` (centres undefined), the cytotoxicity at 10 µM was -2.92%.

With `CC1CCCN(CC(=O)N2CCC(c3ncc4c(n3)CCNC4)CC2)C1` (centres undefined), the cytotoxicity at 10 µM came out at 7.62%. Next, `CNC(=O)CCOC(=O)c1cccc(-n2ccc(C(F)(F)F)n2)c1`: -41.9%; `CN1CCC(N2CCOC3(CCCC3)C2)C1=O` (centres undefined): -6.52%.

`O=C(N1CCOCC1)N1CCN(c2ccncc2Cl)CC1`: the cytotoxicity at 10 µM was -4.79%. Take `CC(CNC(=O)c1ccc(Cl)cc1F)N1CCN(C)CC1` (centres undefined): the cytotoxicity at 10 µM is -8.56%.

In the case of `Cc1nc(-c2ccsc2)ccc1C(=O)N1CCn2c(C)nnc2C1`, the cytotoxicity at 10 µM is -7.83%.

On to `CC(C)c1nc(CNC2CCN(S(C)(=O)=O)CC2)cs1`, for which the cytotoxicity at 10 µM was -1.53%.

As for `CCc1nc(C2CCCN2c2ncc(C(N)=O)cc2Cl)no1` (centres undefined), the cytotoxicity at 10 µM is -3.99%. With `CNC(=O)C(NC(=O)c1nccn2ccnc12)c1ccc(F)c(F)c1` (centres undefined), the cytotoxicity at 10 µM was -12.6%. Next, `O=C(NCC1CC1)[C@@H]1CC[C@@H]2[C@@H](CCN2CCOCc2ccccc2)O1`: -112%; `CN1CCN(Cc2cn3c(n2)CN(Cc2ccccn2)CC3)CC1`: -117%.

With `Cc1ccc(CN2CCC3(CCCN(S(C)(=O)=O)C3)C2)o1` (centres undefined), the cytotoxicity at 10 µM is -104%. Then `Cc1nc(COC[C@@H]2CC[C@H]3[C@H](CCN3S(C)(=O)=O)O2)cs1`, with 5.22%; and `Cc1cc(CN2CC[C@H]3C[C@H](c4nccs4)O[C@@H]3C2)no1`, with 3.22%.

In the case of `CCC1=N[C@@]2(CC[C@@H]3CN(C(=O)NCc4ccccc4)C[C@@H]32)C(=O)N1C`, the cytotoxicity at 10 µM turned out to be 1.05%. Then `CCOc1ccc(-c2ccnc(C)n2)cc1C(=O)O`, with 5.59%; and `COCc1nc(CNC2CCCC(C)(C)C2)no1` (centres undefined), with 2.55%; and `CC(CCN1CCC(n2cc(CCO)nn2)CC1)c1ccccc1` (centres undefined), with 3.23%. Then `COc1ccccc1-c1ncc(CN2CCC3(CCNCC3)CC2)cn1`, with -1.49%. With `Cn1c(Cn2ccnc2)nnc1C1CCCN(c2ncccn2)C1` (centres undefined), the cytotoxicity at 10 µM was -6.33%.

As for `Cn1c(CCNC(=O)C2CCCN(C3CCOCC3)C2)n[nH]c1=O` (centres undefined), the cytotoxicity at 10 µM is 2.12%.

On to `COCCC1CN(c2nc(-c3ccccc3)nc3c2CCNC3)CCO1` (centres undefined), for which the cytotoxicity at 10 µM was -2.98%. On to `Cc1ncsc1CCN(C)C(=O)c1c(O)cccc1O`, for which the cytotoxicity at 10 µM came out at 0.417%. Next, `CN(CCNC(=O)c1cnc(-c2ccncc2)nc1)S(C)(=O)=O`: 5.23%; `Cc1nccc(NCc2cc3n(n2)CCCN(S(C)(=O)=O)C3)n1`: 2.35%. Next, `CSc1cccc(CN(C)C(=O)Cn2ncc(N3CCCC3)cc2=O)c1`: -2.01%; `C/C=C(\C)CN1C[C@H](NC(=O)c2cc[nH]c2C)[C@@H](C2CC2)C1`: 4.96%. Then `Cc1cc(F)cc(CN2CCCn3nc(CNS(C)(=O)=O)cc3C2)c1`, with -3.85%. `O=C(N1CCC(OCc2ccccn2)CC1)C1(c2ccc(F)cc2)CC1`: the cytotoxicity at 10 µM was 0.178%.

As for `O=C(O)[C@@H]1CN(C2CCOCC2)C[C@H]1C1CC1`, the cytotoxicity at 10 µM is -160%.

Consider `COCC1CCN(S(=O)(=O)N2C[C@@H](C)[C@@](C)(O)C2)CC1`, for which the cytotoxicity at 10 µM was 3.45%. `CC[C@H](C)Cn1nc(C2CCNCC2)n(Cc2ccccc2)c1=O`: the cytotoxicity at 10 µM is -5.82%.

With `CCCN(Cc1cccc(OCCO)c1)Cc1ccccc1OC`, the cytotoxicity at 10 µM was 5.15%. Then `CCN(CCO)C(=O)c1cc(Cn2c(C)nc3ccccc32)[nH]n1`, with 8.51%; and `CNC(=O)[C@@H]1C[C@@H](n2cc(-c3ccc(CN4CC=CC4)cc3)nn2)CN1`, with 3.76%. As for `Cc1cccc(C(=O)N2CCCCC2c2ccc(CN(C)C)cc2)n1` (centres undefined), the cytotoxicity at 10 µM is -19.5%.

`COc1cc(CNC(C)Cn2cccn2)cc(OC)c1` (centres undefined): the cytotoxicity at 10 µM was 0.681%. Consider `COc1ccc(CNCC2CNc3ccnn3C2)cn1` (centres undefined), for which the cytotoxicity at 10 µM is -3.84%.

`CCn1cnnc1C1CCN(C(=O)c2ccc(Cl)cc2OC)CC1`: the cytotoxicity at 10 µM is -1.94%. Next, `CCC(O)CN1CCN(C(=O)CCc2c(C)noc2Cl)CC1` (centres undefined): -8.89%. Next, `Cc1noc(NC(=O)c2ccc(F)cc2)n1`: -0.481%; `Cc1noc(C)c1CN(C)C(=O)c1ccc(O)nc1`: -9.71%. Next, `CC(NC(=O)NCc1ccccc1F)(C(=O)O)c1ccco1` (centres undefined): -5.64%; `Cc1cccc(OCCN2CCC(c3ccnn3CCO)CC2)c1`: -4.87%; `O=C(c1cc[nH]n1)N1CCCC(c2cc(C(F)(F)F)[nH]n2)C1` (centres undefined): -6.97%. Consider `Cc1cc(F)ccc1NS(=O)(=O)c1cc2c(c(C(=O)O)c1)OCCO2`, for which the cytotoxicity at 10 µM was -6.56%.

In the case of `Cn1ccnc1CN1CCCN(C(=O)c2ccc3[nH]nnc3c2)CC1`, the cytotoxicity at 10 µM was -8.53%. Next, `CCCN1CCC(CNC(=O)C2(c3cc(C)cc(C)c3)CCC2)C1` (centres undefined): -0.185%. Next, `O=C(C1CCN(Cc2nc(-c3ccco3)no2)CC1)N1CCCC1`: -3.4%; `Cc1noc(C2CCN(C(=O)Nc3ccc(N(C)C)nc3)CC2)n1`: -3.45%.

For `CCn1c(CN2CCN(CCO)CC2)nc2c(F)cccc21`, the cytotoxicity at 10 µM is -8.83%. As for `O=C(c1ccnc(-n2ccnc2)c1)N1CCCC(n2ccnc2)C1` (centres undefined), the cytotoxicity at 10 µM amounted to 0.956%. Next, `COCCCN(CCOC)Cc1nc2c(cnn2C)c(=O)[nH]1`: -5.72%; `Cc1nn(C)c(Cl)c1C1CCCN1C(=O)c1ccc[nH]1` (centres undefined): -8.57%. Then `Cc1nccn1C1CCCN(C(=O)c2ccc(N3CCCC3)nn2)C1` (centres undefined), with -11.2%; and `Cc1ncc2c(n1)CN(CC(=O)Nc1ccncc1)CC2`, with -8.7%; and `Cn1ncc2c(=O)[nH]c(CN3CCCC3CC3CCCCC3)nc21` (centres undefined), with -2.41%. Then `CCOCC(O)CN1CCN(C(=O)CC(C)C)CC1` (centres undefined), with -6.98%. With `Cc1cnn(CCC(=O)N2CCCC(c3cc(C(N)=O)[nH]n3)C2)c1` (centres undefined), the cytotoxicity at 10 µM was -7.32%.

Regarding `CC(=O)N1CCC(N2CCC(c3nc(C)cc(C)n3)C2)CC1` (centres undefined), the cytotoxicity at 10 µM was -7.87%. For the compound `COc1ccccc1CN1CC[C@]2(C[C@@H](OCC(=O)N(C)C)CO2)C1`, the cytotoxicity at 10 µM is -112%.

With `c1ncc(-c2ccc(C3CNCCO3)nc2)cn1` (centres undefined), the cytotoxicity at 10 µM is -5.33%. Then `Cc1ncsc1CN1C[C@H](C(=O)NCC2CC2)[C@@H]2CCO[C@@H]2C1`, with -3.17%. Next, `CN1CCN([C@@H]2CCN(C3CCOC3)[C@H]2Cc2cnn(C)c2)CC1` (some centres undefined): 6.28%; `O=C(Nc1cnccn1)[C@@H]1COC[C@H]2CN(C3CCC3)C[C@H]21`: 14.7%. Then `O=S(=O)(NC[C@]12COC[C@H]1CN(CCc1ccccc1)C2)C1CC1`, with 12.7%; and `CO[C@H]1CCN(c2nnc(C)s2)C[C@@H]1Cc1cccc(C)c1`, with 16.6%; and `O=C1COC2(CCN(Cc3ccsc3)CC2)CN1`, with -3.46%. Turning to `CN(C)C[C@H]1OC[C@@H]2CN(C(=O)NCc3cccc(F)c3)CC[C@@H]21`, the cytotoxicity at 10 µM is -2.12%. Consider `CN1CCN(c2ncnc3c2CCN(c2ncc(F)cn2)CC3)CC1`, for which the cytotoxicity at 10 µM stood at 7.61%. Next, `O=C(NCCc1cccs1)[C@]12COC[C@H]1CN(Cc1ccccn1)C2`: -105%. Then `CN(C)C(=O)CN1C[C@H]2CC[C@@H](C1)N(C(=O)Cc1ccccc1Cl)C2`, with -11.2%; and `N#Cc1ccccc1CN1C[C@H]2CC[C@@H](C1)N(CC1CC1)C2=O`, with -11.4%.
